Measurements taken from ChEMBL document CHEMBL4196161, “Lead Optimization of 5-Aryl Benzimidazolone- and Oxindole-Based AMPA Receptor Modulators Selective for TARP γ-8” (ACS Med Chem Lett, 2018).
Values after ≈ are worked out from the molar mass of the structure shown.

How the values were obtained:
GRIA1/CACNG8 = GRIA1/CACNG8 (Homo sapiens, UniProt P42261+Q8WXS5); experiment: Modulation of recombinant human GluA1 flop isoform/TARPgamma8 expressed in HEK293F cells assessed as blockade of glutamate-induced calcium flux by calcium 5/6 dye based FLIPR assay; type: cell-based
Sequence of GRIA1/CACNG8 (P42261 whole entry, the tested form may be a part, canonical isoform): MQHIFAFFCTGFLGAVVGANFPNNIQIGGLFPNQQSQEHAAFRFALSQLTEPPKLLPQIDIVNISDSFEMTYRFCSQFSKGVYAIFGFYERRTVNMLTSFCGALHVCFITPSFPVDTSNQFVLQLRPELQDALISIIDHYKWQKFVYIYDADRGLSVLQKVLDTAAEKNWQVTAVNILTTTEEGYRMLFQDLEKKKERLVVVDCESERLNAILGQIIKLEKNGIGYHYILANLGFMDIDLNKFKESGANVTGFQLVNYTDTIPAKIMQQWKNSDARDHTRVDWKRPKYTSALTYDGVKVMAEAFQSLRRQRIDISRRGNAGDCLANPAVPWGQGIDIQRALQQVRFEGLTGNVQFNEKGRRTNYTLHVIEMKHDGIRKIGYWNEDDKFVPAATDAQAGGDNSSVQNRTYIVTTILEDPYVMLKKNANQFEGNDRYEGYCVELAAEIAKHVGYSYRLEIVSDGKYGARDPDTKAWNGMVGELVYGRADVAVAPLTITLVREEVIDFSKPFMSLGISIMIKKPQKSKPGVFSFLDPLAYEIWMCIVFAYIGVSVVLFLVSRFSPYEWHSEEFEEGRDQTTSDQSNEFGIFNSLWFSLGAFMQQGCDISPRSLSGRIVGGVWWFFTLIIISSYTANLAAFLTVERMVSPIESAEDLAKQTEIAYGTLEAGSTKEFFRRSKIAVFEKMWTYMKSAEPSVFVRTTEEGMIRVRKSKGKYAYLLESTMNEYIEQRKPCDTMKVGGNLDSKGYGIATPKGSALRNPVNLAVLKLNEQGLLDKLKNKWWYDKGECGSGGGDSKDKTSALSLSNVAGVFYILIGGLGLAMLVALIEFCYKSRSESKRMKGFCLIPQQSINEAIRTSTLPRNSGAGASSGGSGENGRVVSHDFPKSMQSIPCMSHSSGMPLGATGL
Sequence of GRIA1/CACNG8 (Q8WXS5 whole entry, the tested form may be a part, canonical isoform): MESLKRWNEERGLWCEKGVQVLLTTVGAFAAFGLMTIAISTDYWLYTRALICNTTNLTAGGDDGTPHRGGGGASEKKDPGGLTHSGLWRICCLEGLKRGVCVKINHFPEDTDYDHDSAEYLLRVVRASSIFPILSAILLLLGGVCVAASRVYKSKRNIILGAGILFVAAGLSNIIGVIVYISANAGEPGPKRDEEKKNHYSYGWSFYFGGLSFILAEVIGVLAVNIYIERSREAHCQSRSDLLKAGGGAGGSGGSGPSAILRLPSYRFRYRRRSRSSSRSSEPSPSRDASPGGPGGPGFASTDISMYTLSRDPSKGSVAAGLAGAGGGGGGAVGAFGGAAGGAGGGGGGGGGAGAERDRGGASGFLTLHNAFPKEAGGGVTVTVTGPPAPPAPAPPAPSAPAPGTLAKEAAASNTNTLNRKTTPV
In short: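 HEK-293 cells expressing a human GluA1o-γ-8 fusion construct; FLIPR calcium-flux read-out; pIC50 reported as mean and standard deviation of at least three assays run in triplicate.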

[1] = Thermodynamic solubility of the compound in simulated gastric fluid at pH 1.6 incubated under stirred condition for 3 days; type: physicochemical; details: read-out: Therm_solubility
In short: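 Thermodynamic solubility (μM) determined in simulated gastric fluid at pH 1.6 and in fasted state simulated intestinal fluid at pH 6.5.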

[2] = Apparent permeability across apical to basolateral side in MDCK-MDR1 cells at 5 uM measured after 60 mins by LC-MS/MS analysis; type: ADME, cell-based, Canis lupus familiaris; details: dog
In short: (§1)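 Bidirectional apparent permeability measured in Madin–Darby canine kidney cells transfected with the MDR1 (P-gp) gene; Papp reported in ×10–6 cm/s.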

[3] = Hepatic extraction ratio in rat liver microsomes at 1 uM measured after 60 mins in presence of NADPH by LC-MS/MS analysis; type: ADME, microsome; details: read-out: ERH
In short: (§2)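 Human or rat liver microsomal stability at 1 μM; results expressed as extraction ratio, i.e. predicted hepatic clearance divided by species-specific hepatic blood flow.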

GRIA1/CACNG2 = GRIA1/CACNG2 (Homo sapiens, UniProt P42261+Q9Y698); experiment: Modulation of recombinant human GluA1 flop isoform/TARPgamma2 expressed in HEK293F cells assessed as blockade of glutamate-induced calcium flux by calcium 5/6 dye based FLIPR assay; type: cell-based
Sequence of GRIA1/CACNG2 (P42261 whole entry, canonical isoform): as the sequence (P42261 whole entry, the tested form may be a part, canonical isoform) above
Sequence of GRIA1/CACNG2 (Q9Y698 whole entry, canonical isoform): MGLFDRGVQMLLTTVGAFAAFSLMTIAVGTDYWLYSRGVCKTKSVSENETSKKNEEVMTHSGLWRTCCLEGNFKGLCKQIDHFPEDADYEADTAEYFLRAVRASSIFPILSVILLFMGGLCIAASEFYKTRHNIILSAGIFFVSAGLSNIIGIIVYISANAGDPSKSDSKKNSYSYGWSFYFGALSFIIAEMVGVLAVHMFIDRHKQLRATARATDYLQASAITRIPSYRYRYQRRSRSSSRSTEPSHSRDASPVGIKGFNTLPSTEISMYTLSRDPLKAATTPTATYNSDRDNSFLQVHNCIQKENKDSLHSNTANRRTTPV
In short: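 HEK-293 cells transiently expressing human GluA1o cotransfected with γ-2; FLIPR calcium-flux read-out; pIC50 reported; n = 1, run in triplicate.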

[4] = Thermodynamic solubility of the compound in fasted state simulated intestinal fluid at pH 6.5 incubated under stirred condition for 3 days; details: read-out: Therm_solubility
[5] = Apparent permeability across basolateral to apical side in MDCK-MDR1 cells at 5 uM measured after 60 mins by LC-MS/MS analysis; type: ADME, cell-based, Canis lupus familiaris; details: dog; in short: as §1
[6] = Hepatic extraction ratio in human liver microsomes at 1 uM measured after 60 mins in presence of NADPH by LC-MS/MS analysis; type: ADME, microsome; details: read-out: ERH; in short: as §2
[7] = Oral bioavailability in Sprague-Dawley rat at 5 mg/kg administered as single dose by LC-MS/MS analysis; type: ADME, organism-based; details: in vivo
In short: (§3)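 Sprague–Dawley rats (n = 3/group) given compound as a solution in 20% HP-β-CD, 1 mg/kg i.v. and 5 mg/kg p.o.; plasma pharmacokinetics derived from these arms.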

[8] = Clearance in Sprague-Dawley rat at 1 mg/kg, iv administered as single dose by LC-MS/MS analysis; type: ADME, organism-based; details: in vivo
In short: (§4)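 Single 1 mg/kg i.v. dose as a solution to Sprague–Dawley rats (n = 3/group); vehicle 20% HP-β-CD in one study series, 1:1 PEG400/H2O in the other; plasma PK parameters derived.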

[9] = Ratio of unbound brain to plasma concentration in Sprague-Dawley rat at 1 mg/kg, iv or 5 mg/kg, po administered as single dose by LC-MS/MS analysis; type: ADME, organism-based; details: brain and plasma, read-out: K(p,uu,brain)
[10] = Volume of distribution at steady state in Sprague-Dawley rat at 1 mg/kg, iv or 5 mg/kg, po administered as single dose by LC-MS/MS analysis; type: ADME, organism-based; details: in vivo, read-out: Vdss; in short: as §4
[11] = Protein binding in human plasma assessed as unbound fraction at 1 uM measured after 6 hrs by equilibrium dialysis method; type: ADME, cell-free
In short: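 Human or rat plasma protein binding at 1 μM compound, expressed as fraction unbound (fub).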

Rattus norvegicus [12] = experiment: Ex vivo receptor occupancy at GluA/TARPgamma8 in po dosed Sprague-Dawley rat assessed as brain concentration causing 50% reduction in [3H]JNJ-56022486 receptor labeling in hippocampus at Tmax by autoradiography; type: functional, organism-based
In short: (§5)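 Oral dose–response in Sprague–Dawley rats, n = 3/dose (8 doses in one study; vehicle 0.5% HPMC or 20% HP-β-CD); hippocampal occupancy measured at Tmax by ex vivo autoradiography using [3H]-12; EC50 expressed against plasma (ng/mL) or brain (ng/g) exposure, ED50 against dose.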

Rattus norvegicus [13] = experiment: Ex vivo receptor occupancy at GluA/TARPgamma8 in po dosed Sprague-Dawley rat assessed as reduction in [3H]JNJ-56022486 receptor labeling in hippocampus measured within 10 mins by autoradiography; type: functional
Rattus norvegicus [14] = experiment: Ex vivo receptor occupancy at GluA/TARPgamma8 in po dosed Sprague-Dawley rat assessed as plasma concentration causing 50% reduction in [3H]JNJ-56022486 receptor labeling in hippocampus at Tmax by autoradiography; type: functional, organism-based; in short: as §5
[15] = Half life in Sprague-Dawley rat at 1 mg/kg, iv administered as single dose by LC-MS/MS analysis; type: ADME, organism-based; details: in vivo; in short: as §4
[16] = Cmax in Sprague-Dawley rat at 5 mg/kg, po administered as single dose by LC-MS/MS analysis; type: ADME, organism-based; set-up: dose 5 mg/kg, route oral; details: in vivo; in short: as §3
Homo sapiens = species: Homo sapiens; experiment: Selectivity ratio of IC50 for recombinant human GluA1 flop isoform/TARPgamma2 expressed in HEK293F cells to IC50 for recombinant human GluA1 flop isoform/TARPgamma8 expressed in HEK293F cells; type: cell-based
In short: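 Calcium-flux (FLIPR) inhibition in HEK-293 cells, giving pIC50 for each receptor. For γ-8, cells expressed a human GluA1o–γ-8 fusion construct, with at least three assays run in triplicate and reported as mean ± SD. For γ-2, cells expressed human GluA1-flop cotransfected with γ-2. The ratio compares the γ-2 IC50 with the γ-8 IC50.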

Rattus norvegicus [17] = experiment: Ex vivo receptor occupancy at GluA/TARPgamma8 in Sprague-Dawley rat assessed as reduction in [3H]JNJ-56022486 receptor labeling in hippocampus at 10 mg/kg, po at Tmax by autoradiography relative to control; type: functional
In short: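 Rats (Sprague–Dawley, n = 2/dose group) dosed orally with suspensions in 0.5% HPMC at 3 or 10 mg/kg; hippocampal GluA/γ-8 occupancy at Tmax by ex vivo autoradiography with [3H]12 radiotracer; brain (ng/g) and plasma (ng/mL) concentrations taken at Tmax.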

[18] = Volume of distribution at steady state in Sprague-Dawley rat at 1 mg/kg, iv administered as single dose by LC-MS/MS analysis; type: ADME, organism-based; details: in vivo, read-out: Vdss; in short: as §4

SMILES	IC50 (GRIA1/CACNG8)	solubility thermodynamic at 72 h [1]	Papp A→B at 1 h, 5 µM [2]	hepatic extraction ratio at 1 h, 1 µM [3]	IC50 (GRIA1/CACNG2)	solubility thermodynamic at 72 h [4]	Papp B→A at 1 h, 5 µM [5]	hepatic extraction ratio at 1 h, 1 µM [6]	clearance [8]	also measured
O=c1[nH]c2ccc(-c3c(Cl)cncc3Cl)cc2[nH]1	0.251 µM	42 µM (≈ 11.8 µg/mL)	16 ×10⁻⁶ cm/s	< 0.2	> 10 µM	52 µM (≈ 14.6 µg/mL)	83 ×10⁻⁶ cm/s	< 0.3		
Cc1cccc(C)c1-c1ccc2[nH]c(=O)[nH]c2c1		5 µM (≈ 1.19 µg/mL)	42 ×10⁻⁶ cm/s	0.5	> 10 µM	276 µM (≈ 65.8 µg/mL)	34 ×10⁻⁶ cm/s	0.3	9 mL/min/kg	bioavailability [7]: 68%; Kp uu [9]: 0.3
O=c1[nH]c2ccc(-c3c(Cl)cccc3C3CC3)cc2[nH]1		< 4 µM	10 ×10⁻⁶ cm/s	0.5	> 10 µM	90 µM (≈ 25.6 µg/mL)	18 ×10⁻⁶ cm/s	< 0.3	21 mL/min/kg	Vd [10]: 4.6 L/kg; bioavailability [7]: 121%; fraction unbound at 6 h, 1 µM [11]: 0.2; EC50 (Rattus norvegicus [12]): 1611 ng/g; ED50 (Rattus norvegicus [13]): 3.2 mg/kg; EC50 (Rattus norvegicus [14]): 0.486 µg/mL (≈ 1.71 µM); half-life [15]: 2.7 h; Kp uu [9]: 0.3; Cmax [16]: 502 ng/mL
N#Cc1cccc(Cl)c1-c1ccc2[nH]c(=O)[nH]c2c1	0.251 µM	< 4 µM	14 ×10⁻⁶ cm/s	< 0.2	> 10 µM	5 µM (≈ 1.35 µg/mL)	70 ×10⁻⁶ cm/s	< 0.3		
N#CCc1cccc(Cl)c1-c1ccc2[nH]c(=O)[nH]c2c1	0.01 µM	26 µM (≈ 7.38 µg/mL)	6.6 ×10⁻⁶ cm/s	0.6	> 10 µM	230 µM (≈ 65.3 µg/mL)	70 ×10⁻⁶ cm/s	< 0.3		
Cc1cc(-c2c(Cl)cncc2OC(F)F)cc2c1NC(=O)C2		140 µM (≈ 45.5 µg/mL)	34 ×10⁻⁶ cm/s	0.4	> 10 µM	64 µM (≈ 20.8 µg/mL)	66 ×10⁻⁶ cm/s	< 0.3	19 mL/min/kg	Ratio IC50 (Homo sapiens): > 1000; Occ (Rattus norvegicus [17]): 72%; half-life [15]: 1.2 h; Vd [18]: 1.9 L/kg
Cc1cccc(C)c1-c1ccc2c(c1)CC(=O)N2					> 10 µM					
